ALR H2O2 inh: inhibitors of human sulfhydryl oxidase ALR; purified ALR, DTT oxidation, H2O2 HRP-luminol luminescence; AID 485317; inhibition, % (concentration not given with the values); actives 3.8% (n = 290,000); P55789;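 active = mean replicate inhibition above about 79%, with every replicate also reaching it, limit read from the data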
Target sequence (P55789 whole entry, looked up): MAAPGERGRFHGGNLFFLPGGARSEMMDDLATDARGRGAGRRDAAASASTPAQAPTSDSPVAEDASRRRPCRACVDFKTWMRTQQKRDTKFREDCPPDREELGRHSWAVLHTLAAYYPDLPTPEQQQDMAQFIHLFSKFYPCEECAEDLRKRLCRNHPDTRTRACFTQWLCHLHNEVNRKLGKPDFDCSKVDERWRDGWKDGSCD
UBC13 inh: human UBC13 polyubiquitination inhibition; P61088; UBC13 polyubiquitin chain formation, TR-FRET; inhibition, % at 20 µM; actives 0.47% (n = 330,000); in the data active = inhibition above about 45%, passing the limit was not always enough
Target sequence (P61088 whole entry, looked up): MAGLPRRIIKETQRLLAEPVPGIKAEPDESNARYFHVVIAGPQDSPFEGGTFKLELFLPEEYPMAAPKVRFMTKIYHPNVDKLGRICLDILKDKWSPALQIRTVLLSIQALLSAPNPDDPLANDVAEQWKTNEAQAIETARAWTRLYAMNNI
PREPL inh: human PREPL enzyme inhibition | Q4J6C6 | recombinant PREPL, fluorescence polarization activity-based probe | inhibition, % at 5.96 µM | actives 0.68% (n = 320,000); in the data active = inhibition above about 43%
RBBP9 inh: human RBBP9 hydrolase inhibition. O75884. recombinant RBBP9, FP-Rh probe fluorescence polarization. inhibition, % at 7.94 µM. actives 0.2% (n = 220,000). AID 1515;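 active = inhibition above the campaign mean of all tested compounds plus 3 SD, cut at about 14% in these data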
Target sequence (O75884 whole entry, looked up): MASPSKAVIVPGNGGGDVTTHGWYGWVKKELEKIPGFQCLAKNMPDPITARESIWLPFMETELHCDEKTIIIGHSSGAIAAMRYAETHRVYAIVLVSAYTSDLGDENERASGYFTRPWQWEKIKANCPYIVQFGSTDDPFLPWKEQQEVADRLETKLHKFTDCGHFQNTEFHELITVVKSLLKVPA
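system = RBBP9 protein | input = RBBP9 at 2.5 µM in dispensed solution, before mixing | measured by = fluorescence polarization (mP), excitation 525 nm, emission 598 nm | incubation = enzyme-compound preincubation 30 min, then probe labeling 45 min, 25 °C | buffer or medium = Tris-NaCl-Pluronic buffer, pH 8.0 | compound = single dose 7.94 µM | also added = FP-Rh probe, 375 nM dispensing solution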
UBC9 SUMO inh: blocks human SUMOylation mediated by UBC9 | P63279 | HTRF SUMOylation assay, SAE1/SAE2 + UBC9, in vitro | inhibition, % at 35 µM | actives 0.36% (n = 290,000); in the data active = inhibition above about 50%, passing the limit was not always enough
Target sequence (P63279 whole entry, looked up): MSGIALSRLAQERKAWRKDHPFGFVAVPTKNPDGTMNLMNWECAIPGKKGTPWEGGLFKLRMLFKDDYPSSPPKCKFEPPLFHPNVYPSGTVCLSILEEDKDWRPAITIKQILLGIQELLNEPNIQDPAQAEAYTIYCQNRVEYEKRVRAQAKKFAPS
Rin1 Abl inh: human Rin1-Abl interaction inhibition. P00519+Q13671. actives 0.4% (n = 360,000). inhibition, % at 7.35 µM. TR-FRET Rin1/Abl binding, biochemical; in the data active = inhibition above about 5%, passing the limit was not always enough
Each line names hits and unclear results; the compound was inactive in the other large screens. Compounds with a hit are over-represented: about 4.3% of the library has one in this group of screens.

C#CCOCCOCCOCCNc1nc(N2CCN(C(=O)[C@H]([C@@H](C)CC)n3cc([C@@H](N)CO)nn3)CC2)nc(N2CCN(C(=O)[C@H](CCCCN)n3cc([C@@H](N)C(C)CC)nn3)CC2)n1 (stereo partly specified)	none
COCCn1nnnc1C(c1cccs1)N1CCN(c2nc3ccccc3s2)CC1 (stereo unspecified)	PREPL inh 50
NNC(=S)Nc1c(Br)cc(F)cc1Br	none (no result: ALR H2O2 inh)
COc1ccc(-c2csc(=Nc3ccccc3)n2CCO)cc1	ALR H2O2 inh 97
CCN1/C(=C/C(C)=C/c2sc3ccccc3[n+]2CC)Sc2ccccc21	ALR H2O2 inh 99
O=c1ccc2cc(O)c(O)cc2o1	ALR H2O2 inh 96.2
O=C(Nc1cccc(Cl)c1)c1csc(COCCO)n1	none (no result: ALR H2O2 inh, UBC13 inh, PREPL inh, RBBP9 inh, UBC9 SUMO inh)
O=C(NCCc1ccccc1)C1CC(=O)N(CCc2ccccc2)C1 (stereo unspecified)	none (no result: RBBP9 inh, UBC9 SUMO inh)
Cc1ccc(NC(=S)Nc2cccc3cnccc23)c(C)c1	UBC9 SUMO inh 97
Cc1ccc(C(C)C)c(OCC(=O)NNC(=O)Cc2ccc(S(=O)(=O)N3CCOCC3)s2)c1	none (no result: RBBP9 inh, UBC9 SUMO inh)
CCCCCOc1ccc(CSC(=N)N)cc1[N+](=O)[O-]	ALR H2O2 inh 99
CCOC(=O)c1ccccc1NC(=O)c1ccc2c(SCC(=O)O)c3c(nc2c1)CCCC3	none (no result: RBBP9 inh)
CC(C)CCN1CCN(Cc2nc3c(s2)CCCC3)CC1CCO (stereo unspecified)	none
CCOC(=O)Nc1sc(=S)n(C)c1C	ALR H2O2 inh 92.7
COc1ccc(Sc2ccc(-c3nc4cnccn4c3NC3CCCCC3)cc2OC)cc1	none (no result: RBBP9 inh, UBC9 SUMO inh)
CCOc1ccc(N(CC(=O)NN=C2CCN(C)CC2)S(C)(=O)=O)cc1	ALR H2O2 inh 91
O=C(/C=C/c1ccc(O)c(O)c1)c1ccccc1O	ALR H2O2 inh 100
Cc1cs/c(=N/C(=S)Nc2ccccc2)n1C	none
CC[n+]1c(/C=C/c2ccc(OC)c(OC)c2)ccc2ccccc21	none (no result: RBBP9 inh)
CCOc1cc(/C=N/NC(=O)C(OC)c2ccccc2)ccc1O (stereo unspecified)	ALR H2O2 inh 99.7 (no result: RBBP9 inh)
CCCc1cc(=O)[nH]c(SCC(=O)Nc2sc3c(c2C#N)CCC(C)C3)n1 (stereo unspecified)	ALR H2O2 inh 89
CCCCN1C(=O)/C(=C2/Sc3ccccc3N2C)S/C1=N\c1ncn[nH]1	none
CCCCC(=O)Nc1ccc(C(=O)NN2C(=O)c3ccccc3C2=O)cc1	none
CSCCC(NS(=O)(=O)c1ccc(C)cc1C)C(=O)Nc1cccnc1 (stereo unspecified)	none (no result: RBBP9 inh, UBC9 SUMO inh)
CC[C@H]1c2[nH]c3ccccc3c2C[C@@H]2C(=O)N(c3ccc(F)cc3)C(=O)N21	none (no result: RBBP9 inh, UBC9 SUMO inh)
Cc1sc(NC(=O)c2ccco2)c(C(=O)c2ccc(Cl)cc2)c1C	ALR H2O2 inh 97
C=CCn1c(C(C)NC(=O)c2cccc(C)c2)n[nH]c1=S (stereo unspecified)	ALR H2O2 inh 93.0
O=[N+]([O-])c1ccc(-c2nc(Nc3ccc(O)cc3)c3ccccc3n2)cc1	none (no result: PREPL inh, RBBP9 inh)
Cc1sc2nc3c4ccccc4c(NCc4ccco4)nn3c(=O)c2c1C	ALR H2O2 inh 98
O=c1cc(C(F)(F)F)nc(SC/C=C/c2ccccc2)[nH]1	ALR H2O2 inh 78.2 (no result: RBBP9 inh)
CC[C@H](C)[C@@H]1NC(=O)c2cc([N+](=O)[O-])cc(I)c2NCC[C@@H](C(N)=O)NC(=O)[C@H](CCCN=C(N)N)NC1=O	none (no result: Rin1 Abl inh)
CCOC(=O)C1CCN(C(=O)c2ccc3c(Cl)c4c(nc3c2)CCCC4)CC1	ALR H2O2 inh 95 (no result: RBBP9 inh)
CCOC1=C2[C@@H](CN(S(=O)(=O)c3ccc(C)cc3)[C@H]2c2ccccc2Cl)[C@H]2C(=O)N(C(C)(C)C)C(=O)[C@H]2C1	none (no result: ALR H2O2 inh, UBC13 inh, PREPL inh, RBBP9 inh, UBC9 SUMO inh)
O=[N+]([O-])c1ccc2[nH]c3c(c2c1)CCCC3	ALR H2O2 inh 98
CCOc1ccc(S(=O)(=O)NCC(=O)NC2CCCCC2)cc1	ALR H2O2 inh 91 (no result: RBBP9 inh, UBC9 SUMO inh)
CCOC(=O)c1c(C)c(C(=O)NCC2CCCO2)c(C)n1CC (stereo unspecified)	none
COC(=O)c1ccc(NC(=O)CSc2nc3cccnc3n2C)cc1	none
CC(=O)Nc1sc(N/N=C\c2ccc(O)cc2)nc1-c1cccs1	ALR H2O2 inh 91.3
Cc1ccccc1C(=O)NC1CCN(C(=O)N(c2ccccc2)c2ccccc2)CC1	ALR H2O2 inh 86.0
COc1ccc(Nc2cc(C(=O)NCCCN3CCN(C)CC3)c3ccccc3n2)c(OC)c1	ALR H2O2 inh 80.6
O=C(Nc1ccncc1)C1COc2ccccc2O1 (stereo unspecified)	none
Oc1c(Cl)cc(Cl)cc1/C=N/NC(=S)NC1CC2C=CC1C2 (stereo unspecified)	UBC9 SUMO inh 55 (no result: ALR H2O2 inh)
O=C(CSc1nc2ccccc2[nH]1)Nc1ccc(N2CCOCC2)cc1	ALR H2O2 inh 99 (no result: RBBP9 inh)
Cn1c(C(=O)N2CCN(C(=O)c3ccco3)CC2)cc2c(=O)n3ccccc3nc21	UBC9 SUMO inh 58
NC(=O)c1sc2nc(-c3ccco3)ccc2c1N	UBC9 SUMO inh 75.6
Cc1ccc(NC(=O)CSc2nc(=O)n(CCCN(C)C)c3c2CCC3)c(C)c1	none (no result: RBBP9 inh, UBC9 SUMO inh)
Cn1c(=O)c2c(SC3CCCC3)nc(CC(C)(C)C)nc2n(C)c1=O	none (no result: ALR H2O2 inh, UBC13 inh, PREPL inh, UBC9 SUMO inh, Rin1 Abl inh)
COCCCNC(=O)c1ccc2c(=O)n(CC3CCCO3)c(=S)[nH]c2c1 (stereo unspecified)	ALR H2O2 inh 86.8
Cc1cc(C)c(O)c(CN(C)Cc2cc(Cl)cc(Cl)c2O)c1	none (no result: ALR H2O2 inh, UBC13 inh, PREPL inh, RBBP9 inh, UBC9 SUMO inh)
Cc1cc(-c2ccccc2)nc2[nH]n(-c3ccccc3)c(=O)c12	ALR H2O2 inh 99
CC(=O)c1cccc(NC(=O)CCN2C(=O)C3C4CCC(C4)C3C2=O)c1 (stereo unspecified)	none (no result: RBBP9 inh)
C(=N\Nc1ccccn1)/c1ccc2c(c1)OCCO2	ALR H2O2 inh 98
O=C(CSc1nccn1-c1ccccc1)Nc1ccc2c(c1)OCO2	none (no result: ALR H2O2 inh)
CCN(CCCNC(=O)C1CCCN(S(=O)(=O)CC)C1)c1cccc(C)c1 (stereo unspecified)	ALR H2O2 inh 99
CCc1ccc(NC(=O)N2CCCCCC2)cc1	none (no result: RBBP9 inh)
COc1ccccc1C(CNC(=O)c1oc2ccccc2c1C)N1CCCC1 (stereo unspecified)	none (no result: RBBP9 inh, UBC9 SUMO inh)
CCCN1CCN(C(=O)CS(=O)(=O)Cc2nc(-c3cccc(OC)c3)oc2C)CC1	none (no result: RBBP9 inh)
COc1ccccc1NC(=S)NNC(=O)c1c(Cl)c(C)nn1C	ALR H2O2 inh 86
CCCCOc1cccc(NC(=O)CSc2nccn2C)c1	ALR H2O2 inh 99
O=C(CC1SC(N2CCCCC2)=NC1=O)Nc1cccc(C(=O)N2CCCC(C(F)(F)F)C2)c1 (stereo unspecified)	none (no result: ALR H2O2 inh, UBC13 inh, PREPL inh, RBBP9 inh, UBC9 SUMO inh)
Nc1ccc2c(c1)CC(=O)c1ccccc1S2	none (no result: ALR H2O2 inh)
CS(=O)(=O)N(CC(=O)N1CCOCC1)c1ccccc1	none (no result: RBBP9 inh)
Cc1ccccc1C(=O)NNC(=O)C1CC(=O)N(Cc2ccccc2)C1 (stereo unspecified)	none (no result: ALR H2O2 inh, RBBP9 inh, UBC9 SUMO inh)
Cc1ccc(S(=O)(=O)N(C)/C(=N/S(=O)(=O)c2ccccc2)c2ccccc2)cc1	ALR H2O2 inh 99.4
CCOCCc1nn2c(=O)cc(CSCC(=O)Nc3ccccc3)nc2s1	ALR H2O2 inh 99.5 (no result: RBBP9 inh, UBC9 SUMO inh)
O=C(/C=C/c1ccc(F)cc1)c1ccccc1Br	none (no result: ALR H2O2 inh)
O=[N+]([O-])c1ccccc1Nc1c2ccccc2nc2ccccc12	none
COc1ccc(C(=O)N2CCC(N3CCN(c4ccccc4)CC3)CC2)cc1OC	none
CC(C)(Cc1ccc(O)cc1)NC(=O)SCc1ccccc1	none (no result: RBBP9 inh)
Oc1ccc(NCc2cccc(OCc3ccc(F)cc3)c2)cc1	UBC9 SUMO inh 74 (no result: ALR H2O2 inh)
CC(C)(C)OC(=O)N1CCC(CC2CC(c3cccc(Br)c3)=NO2)(C(=O)O)CC1 (stereo unspecified)	none (no result: RBBP9 inh)
FC(F)(F)c1cccc(N2CCN(c3nnnn3-c3ccccc3)CC2)c1	none
CC1(C)CC(=O)C=C(c2cccs2)C1	none (no result: RBBP9 inh, UBC9 SUMO inh)
CC(C)(C)c1ccc(CC(=O)N2CCC2(C)C(=O)NS(=O)(=O)c2ccc(Cl)cc2)cc1 (stereo unspecified)	none (no result: ALR H2O2 inh, UBC13 inh, PREPL inh, RBBP9 inh, UBC9 SUMO inh)
CCNC(=S)NN(c1ccccc1)c1ccccc1	ALR H2O2 inh 98
COc1ccc(NC(=O)CSc2nnc(CCC(=O)O)c(=O)n2N)cc1	ALR H2O2 inh 98

Screening data (PubChem)
